Experimental data published in the RNAGym collection of RNA variant scans (doi:10.1126/science.aae0568).
This sample holds only a part of the variants without activity.

B1: tRNA (parent)
chain: GUUCCGUUGGCGUAAUGGUAACGCGUCUCCCUCCUAAGGAGAAGACUGCGGGUUCGAGUCCCGUACGGAACG

Variants of: B1
Assay: yeast fitness relative to wild type (ratio to wild type); higher = fitter; tRNA-Arg(CCU), competitive growth, 37 C, YPD
Procedure, shortened: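 Amplicons of the tRNA-Arg(CCU) gene were sequenced, 100-nucleotide paired-end, from the start population and from each end population of a pooled yeast competition. The competition, in six parallel replicates, lasted 24 hours in YPD at 37°C. Fitness relative to wild type was calculated from changes in genotype frequencies. Genotypes had to have ≥ 100 starting reads, and estimates < 0.5 were set to 0.5.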

Row | Variant | yeast fitness
1 | A21C U28G C66U | ≤ 0.5
2 | C22U A37G G48C | 0.54
3 | G12A C24U | 0.697
4 | C5G A20G C30A C34G | ≤ 0.5
5 | C4U G25C C30G C55A | 0.561
6 | G6C A40U G56A | ≤ 0.5
7 | C33G G48A U64A | 0.613
8 | U13C A20G C46U U47A A70U | ≤ 0.5
9 | C24G A36G A40C | ≤ 0.5
10 | G12C U32G | 0.689
11 | G18A U26G G50C C62A G63C | ≤ 0.5
12 | G10C U26C A45G C49U C55G | ≤ 0.5
13 | C4G C29G C61U | 0.562
14 | G12A C27G C55A G58A | ≤ 0.5
15 | A20C G38C | 0.639
16 | C5G C46G A65C | 0.668
17 | C31A A42C | 0.963
18 | U2C U13A C27G C33A G48A G51C | ≤ 0.5
19 | G9A C22A U26A G52C G67A | ≤ 0.5
20 | A15U C22U G44C | ≤ 0.5
21 | C4G A20U A57U C62U | ≤ 0.5
22 | G9A C29A G50A | 0.62
23 | A21C G67U | 0.656
24 | U2C C27U G41A | 1.06

Row | Variant | yeast fitness
25 | U3C C4A A15C C27G C33U C61G | ≤ 0.5
26 | A14C A21U A42C G58C U64A A69C | ≤ 0.5
27 | C27U C31U G51C C66A | ≤ 0.5
28 | C4U G58C | 1.02
29 | C27A G52A | 0.619
30 | A21C C22G A57G | ≤ 0.5
31 | C22G C29A A43C C60G | ≤ 0.5
32 | A14C A20G C27U C62U | ≤ 0.5
33 | G10A A57U A65C A70G | ≤ 0.5
34 | C5G G23A C61G | ≤ 0.5
35 | C5G U16A C61U | 0.589
36 | G48A C61U | 1.04
37 | G6A A37G G68A A69G | 0.545
38 | U2C C31G U35A A69U | ≤ 0.5
39 | A45G G68A | 0.973
40 | C30U U32G U64A G68C | ≤ 0.5
41 | U26A G44C C62A | 0.598
42 | U7C C29G G67C | 0.651
43 | U8A C55G | ≤ 0.5
44 | C5G C29A U32G | ≤ 0.5
45 | U26C C66U | 0.823
46 | G12C U13A G50A | ≤ 0.5
47 | G9A A14C | 0.591
48 | C27U G52C C60U | 0.521

Row | Variant | yeast fitness
49 | A20C C61A | 0.779
50 | A14U C30U U59A | ≤ 0.5
51 | C4A C29G A40U C55A G67C | ≤ 0.5
52 | A42C G63U | 0.72
53 | A15U G25C C49G U59G | ≤ 0.5
54 | C29U G41A | 0.731
55 | A14U A37C C46U G51C C66G | 0.529
56 | U8C G9A A40C A45G A57G | ≤ 0.5
57 | A40G G51C U59A C61A A69U | ≤ 0.5
58 | U54C U64A A69U | 0.698
59 | C11U C29A A57G | ≤ 0.5
60 | G18C A20G C29A G67A | ≤ 0.5
61 | C11U A21C C22G | 0.657
62 | U35A A37G A40G A43U A45C | ≤ 0.5
63 | C11A C24G C34U C49A | ≤ 0.5
64 | C5U G56A | 0.937
65 | G41A A43G C60G A65G | 0.571
66 | U3A A40U A70G | 0.597
67 | C11A A36U A40C | ≤ 0.5
68 | A15U U19A A45C C55U A57U | 0.583
69 | U47C G63C | 0.769
70 | G6A C24U C61A | ≤ 0.5
71 | C22G C34U A69U | 0.573
72 | G9A C46U | 0.943

Row | Variant | yeast fitness
73 | A42C C66G | 0.684
74 | U35C A42C A43G | 0.617
75 | A21G C29A G48C | 0.57
76 | G9C U19C C31A C55U A69C | 0.547
77 | G6A A14G A15G A20C U64A G67A | ≤ 0.5
78 | G6C C22A C31G A42G A65C | ≤ 0.5
79 | G9C C24U U26G U54G | ≤ 0.5
80 | G12C U16A C49G | 0.593
81 | G23C U59G C60G | ≤ 0.5
82 | U13C G38C A43C G51C G56C | 0.531
83 | G10A C27G C60A | ≤ 0.5
84 | U3C G18A U53A U54G G63A | ≤ 0.5
85 | A15G C61U G67A | 0.549
86 | U2C A21U A40C G56C | 0.66
87 | C34U G52A U54A C66U A69C | ≤ 0.5
88 | G6A G9C | 0.81
89 | U2G C4G A21C A69C | ≤ 0.5
90 | G6A C31G | 0.975
91 | A14C A42G | 0.595
92 | A20G A45C | 0.866
93 | C46U C55A G56C A65G | ≤ 0.5
94 | G6A C24U A42U U53G G68C | ≤ 0.5
95 | A14G C30A C34A A43C C62U G63A | ≤ 0.5
96 | U2C C4G | 0.965

Row | Variant | yeast fitness
97 | U28A A70U | 0.738
98 | U28A C30U A40G U54G | ≤ 0.5
99 | C33G A36C C46A | ≤ 0.5
100 | U2A G12A C30A A43U C60A G67A | ≤ 0.5
101 | C27U G51C C62G | ≤ 0.5
102 | U16A C30U | 0.817
103 | G10C C33G U64C | ≤ 0.5
104 | G6C U8C G41C | ≤ 0.5
105 | C4A C33U A57G C66G | ≤ 0.5
106 | G38A C46U A69U | 0.686
107 | A20C A36C A45C | 0.592
108 | C22A G48C | 0.851
109 | G18A U26G A40G U59G C62A | ≤ 0.5
110 | U2A C4G G9A G44A U54C | ≤ 0.5
111 | G38A C55A | 0.71
112 | G9C A69U | 0.841
113 | C4G C60U G63C G68A | ≤ 0.5
114 | A15C G58A G68A A70C | ≤ 0.5
115 | C11A A15C C24G G58A | ≤ 0.5
116 | C22A U28G C31G A42U | ≤ 0.5
117 | G17C C34U G68A | 0.536
118 | U8C C31G G48A U54C | ≤ 0.5
119 | A15G C49A | 0.735
120 | C24U A43C C49U G51U | ≤ 0.5

Row | Variant | yeast fitness
121 | A20U U26A C61A A69C | ≤ 0.5
122 | A14G U16A C24G A45G C62A A69C | ≤ 0.5
123 | G17C C31U A42C C49A | 0.534
124 | G10C G58A | 0.553
125 | C11U A20U C24U C29A U32C A70G | ≤ 0.5
126 | G12A C24U G38C C62G | ≤ 0.5
127 | U13C A21G | 1.09
128 | G25C C31G C34G C61U | ≤ 0.5
129 | A21U G44A G56A | ≤ 0.5
130 | G23A C33G U35G C60U C62G A69U | ≤ 0.5
131 | G39A C61A | 0.789
132 | G10A U13A C24U A65C | ≤ 0.5
133 | U2C C22G A36G | 0.651
134 | C27U C46U G48A | 0.888
135 | C5G C11A | 0.609
136 | G9A C11U A36C | ≤ 0.5
137 | C27A C29U C46A | 0.684
138 | U19C A20U C22U C27G G48C G51A | ≤ 0.5
139 | C22G U53A | 0.673
140 | C29G C55A U64C | ≤ 0.5
141 | C29G A36U A43G | ≤ 0.5
142 | G12A A36G | 0.906
143 | U3A C22G C30U U32G U53C G68C A70G | ≤ 0.5
144 | A15G G25A G38A | ≤ 0.5

Row | Variant | yeast fitness
145 | U2C A21U U32A A40C G56C | ≤ 0.5
146 | U16C U35C G44C | ≤ 0.5
147 | C4U G10A C22U | ≤ 0.5
148 | U3C C46A G48A C66U | 0.629
149 | C27A C34U A42C U53G | ≤ 0.5
150 | U13A C22U G51A C62G G63C C66G A69U | ≤ 0.5
151 | G58C U64A A69C | 0.514
152 | C5U C29U A43G G48C C55A | ≤ 0.5
153 | A15G C61G A70C | 0.639
154 | C29G C46G G48C C62U | ≤ 0.5
155 | C4U C31G | 0.868
156 | U53A A70G | 0.594
157 | C4U U16C C24U | 0.675
158 | U7G C30U | 0.895
159 | C4U A15C C30G A69U | ≤ 0.5
160 | U2A A21C C31G A43C | ≤ 0.5
161 | U28A G44A G50A A57G G63A | ≤ 0.5
162 | G10C C34U A40C | 0.667
163 | U2C G23C C31G C33U A42G G50U G52C G58C | ≤ 0.5
164 | G23C G44C C49U | ≤ 0.5
165 | A36G U54C | 0.906
166 | G39C A57C C61A U64C | ≤ 0.5
167 | C24U C29U A36C A42U A57U | 0.518
